Test results: publication PMC7572827 (Clinical cancer research : an official journal of the …, 2020)
Where “and” joins values, the source holds several entries; their conditions need not be identical. Equal entries are not always repeated. Entries after “also recorded” stand apart in the source; their conditions may differ. Where two headings read alike, the source gives them in different places.

How the values were obtained:
[1] = test system: mCRPC; conditions: SWITCH phase 2 crossover study; cited from earlier work
[2] = Plasma pharmacokinetics by LC/MS/MS; conditions: steady-state, by ZEN-3694 dose level
[3] = test system: MYC and AR-signaling; assay: RNA-seq gene set enrichment analysis of paired metastatic tumor biopsies; format: in vivo, human; conditions: four patients, with enzalutamide, median eight weeks of treatment
[4] = test system: metastatic castration-resistant prostate cancer (mCRPC); format: in vivo, human
[5] = test system: BET inhibitor target genes MYC, IL-8, CCR1, GPR183, IL1RN; assay: Whole blood RNA expression of BET inhibitor target genes; format: in vivo, human
Outline: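 mCRPC patients received the oral test compound once daily plus enzalutamide 160 mg daily. Whole blood RNA was sampled pre-dose and 2, 4, 6 and 24 h after the cycle 1 day 1 dose. Panel: MYC, IL-8, CCR1, GPR183, HEXIM1, IL1RN. Expression change was correlated with parent plus active metabolite exposure: AUC0–2 for MYC and GPR183, AUC0–4 for CCR1, IL1RN and IL-8. Exposure was measured by plasma LC/MS/MS.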

[6] = Phase 1b/2a safety: treatment-related adverse events; format: in vivo, human
Outline: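 Open-label, multicenter phase 1b/2 trial in progressive mCRPC patients resistant to abiraterone and/or enzalutamide. Test compound was given orally once daily, starting at 36 mg, with 3+3 escalation up to 144 mg daily. Expansion cohorts received 48 or 96 mg daily. All patients took enzalutamide 160 mg daily, with a 14-day enzalutamide lead-in if not already on it. Cycles were 28 days. Adverse events were graded by CTC v4.0, with assessments weekly in cycles 1–2, every 2 weeks in cycle 3, then every 4 weeks.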

## C[C@]12CC[C@H](O)CC1=CC[C@@H]1[C@@H]2CC[C@]2(C)C(c3cccnc3)=CC[C@@H]12 [abiraterone]
[1]
  Median PFS, second line: 1.7 months

## CNC(=O)c1ccc(N2C(=S)N(c3ccc(C#N)c(C(F)(F)F)c3)C(=O)C2(C)C)cc1F [enzalutamide]
[2]
  Impact of ZEN-3694 on concentration: no significant impact
[1]
  Median PFS, second line: 3.5 months

## CNc1nc2ncc(-c3c(C)noc3C)cc2n1Cc1ccccc1 [ZEN-3694]
[3]
  Gene set enrichment, on-treatment versus baseline tumor biopsies: down-regulation of expression of MYC and AR-signaling
[4]; 7 patients
  Patients remaining on treatment without progression at data cut-off: 9%
[4]; four patients
  Patients on treatment greater than 24 months without progression: 5%
[4]; higher canonical AR transcriptional activity in baseline biopsy
  Median time to progression (TTP): 19 weeks
[4]; overall cohort
  Composite median radiographic or clinical progression-free survival: 5.5 months
[4]; overall cohort, with enzalutamide
  Median radiographic progression-free survival (rPFS): 9.0 months and 9 months
[4]; patients that had progressed on abiraterone
  Median rPFS: 7.8 months
[4]; primary resistance to prior first-line AR targeted therapy, progression within 6 months, N = 12
  Median rPFS: 10.6 months
[4]; primary resistance, progression within 16 weeks, N = 5
  Composite median PFS: 10.6 months
[4]; prior progression on abiraterone
  Composite median radiographic or clinical progression-free survival: 5.5 months
[4]; radiographic progression at study entry
  Median rPFS: 7.8 months
[4]; serum PSA consistently rose beyond 12 weeks, N = 21
  Median rPFS: 7.2 months
[4]; tumors with high AR activity
  Median rPFS: 4.3 months
[4]; tumors with low AR score
  Median rPFS: 10.4 months
[4]; without aggressive variant clinical features, p = 0.24
  Median TTP: 5.5 months
[5]; 4 hours post-ZEN-3694 dose, p ≤ 0.0001
  Mean difference in whole blood RNA expression of BETi targets: up to 4 fold
[5]; dose-dependent, post-C1D1 dose
  Decrease in whole blood mRNA levels of BET inhibitor target genes MYC, IL-8, CCR1, GPR183, IL1RN: 2–4 fold
[5]; in vivo
  Dose level at which decrease in BET inhibitor target gene expression plateaus: ≥ 96 mg
  Duration of decrease in whole blood mRNA levels of BET inhibitor target genes: at least 8 hours
[6]; 36mg QD n=4
  Treatment-related AE all grades, patients: Fatigue: 1
  Treatment-related AE all grades, patients: Visual symptoms: 3
  Treatment-related AE all grades, patients: Weight loss & Abnormal WL: 1
[6]; 48 mg QD n=21
  Treatment-related AE all grades, patients: Constipation: 1
  Treatment-related AE all grades, patients: Decreased Appetite: 2
  Treatment-related AE all grades, patients: Dysgeusia: 2
  Treatment-related AE all grades, patients: Dyspepsia: 1
  Treatment-related AE all grades, patients: Fatigue: 8
  Treatment-related AE all grades, patients: Nausea: 7
  Treatment-related AE all grades, patients: Photopsia: 1
  Treatment-related AE all grades, patients: Photosensitivity: 2
  Treatment-related AE all grades, patients: Rash maculopapular: 3
  Treatment-related AE all grades, patients: Thrombocytopenia: 1
  Treatment-related AE all grades, patients: Visual symptoms: 12
  Treatment-related AE all grades, patients: Vomiting: 1
[6]; 72mg QD n=6
  Treatment-related AE all grades, patients: Decreased Appetite: 1
  Treatment-related AE all grades, patients: Diarrhea: 1
  Treatment-related AE all grades, patients: Dizziness: 1
  Treatment-related AE all grades, patients: Dysgeusia: 0
  Treatment-related AE all grades, patients: Fatigue: 2
  Treatment-related AE all grades, patients: Nausea: 3
  Treatment-related AE all grades, patients: Taste disorder: 1
  Treatment-related AE all grades, patients: Thrombocytopenia: 2
  Treatment-related AE all grades, patients: Visual symptoms: 6
  Treatment-related AE all grades, patients: Weight loss & Abnormal WL: 1
[6]; 96mg QD n=31
  Treatment-related AE all grades, patients: Blood creatinine Increased: 3
  Treatment-related AE all grades, patients: Constipation: 3
  Treatment-related AE all grades, patients: Decreased Appetite: 10
  Treatment-related AE all grades, patients: Diarrhea: 5
  Treatment-related AE all grades, patients: Dizziness: 3
  Treatment-related AE all grades, patients: Dysgeusia: 10
  Treatment-related AE all grades, patients: Dyspepsia: 2
  Treatment-related AE all grades, patients: Fatigue: 13
  Treatment-related AE all grades, patients: Nasal congestion: 3
  Treatment-related AE all grades, patients: Nausea: 17
  Treatment-related AE all grades, patients: Photopsia: 3
  Treatment-related AE all grades, patients: Photosensitivity: 3
  Treatment-related AE all grades, patients: Rash: 3
  Treatment-related AE all grades, patients: Rash maculopapular: 1
  Treatment-related AE all grades, patients: Taste disorder: 3
  Treatment-related AE all grades, patients: Thrombocytopenia: 6
  Treatment-related AE all grades, patients: Vision blurred: 2
  Treatment-related AE all grades, patients: Visual symptoms: 17
  Treatment-related AE all grades, patients: Vomiting: 3
  Treatment-related AE all grades, patients: Weight loss & Abnormal WL: 3
[6]; 96 mg/day dose level, Grade 3 nausea, cycle 1
  Dose-limiting toxicity: One patient
[6]; 120mg QD N=4
  Treatment-related AE all grades, patients: Decreased Appetite: 3
  Treatment-related AE all grades, patients: Dysgeusia: 1
  Treatment-related AE all grades, patients: Fatigue: 3
  Treatment-related AE all grades, patients: Nausea: 3
  Treatment-related AE all grades, patients: Vision blurred: 1
  Treatment-related AE all grades, patients: Visual symptoms: 4
  Treatment-related AE all grades, patients: Vomiting: 1
  Treatment-related AE all grades, patients: Weight loss & Abnormal WL: 1
[6]; 120 mg/day
  Patients requiring dose reduction and/or discontinuation: 75%
[6]; 144mg QD N=3
  Treatment-related AE all grades, patients: Decreased Appetite: 2
  Treatment-related AE all grades, patients: Dysgeusia: 3
  Treatment-related AE all grades, patients: Fatigue: 1
  Treatment-related AE all grades, patients: Nausea: 2
  Treatment-related AE all grades, patients: Rash maculopapular: 1
  Treatment-related AE all grades, patients: Thrombocytopenia: 1
  Treatment-related AE all grades, patients: Visual symptoms: 2
  Treatment-related AE all grades, patients: Weight loss & Abnormal WL: 2
[6]; 144 mg/day
  Patients requiring dose reduction and/or discontinuation: 100%
[6]; 6Dmg QD n=6
  Treatment-related AE all grades, patients: Blood creatinine Increased: 2
  Treatment-related AE all grades, patients: Decreased Appetite: 2
  Treatment-related AE all grades, patients: Dysgeusia: 0
  Treatment-related AE all grades, patients: Fatigue: 1
  Treatment-related AE all grades, patients: Nausea: 2
  Treatment-related AE all grades, patients: Taste disorder: 1
  Treatment-related AE all grades, patients: Thrombocytopenia: 1
  Treatment-related AE all grades, patients: Visual symptoms: 4
[6]; TOTAL n=75
  Treatment-related AE all grades, patients: Blood creatinine Increased: 5 (6.7) n (%)
  Treatment-related AE all grades, patients: Constipation: 4 (5.3) n (%)
  Treatment-related AE all grades, patients: Decreased Appetite: 20 (26.7) n (%)
  Treatment-related AE all grades, patients: Diarrhea: 6(8) n (%)
  Treatment-related AE all grades, patients: Dizziness: 4 (5.3) n (%)
  Treatment-related AE all grades, patients: Dysgeusia: 16 (21.3) n (%)
  Treatment-related AE all grades, patients: Dyspepsia: 3(4) n (%)
  Treatment-related AE all grades, patients: Fatigue: 29 (38.7) n (%)
  Treatment-related AE all grades, patients: Nasal congestion: 3(4) n (%)
  Treatment-related AE all grades, patients: Nausea: 34 (45.3) n (%)
  Treatment-related AE all grades, patients: Photopsia: 4 (5.3) n (%)
  Treatment-related AE all grades, patients: Photosensitivity: 5 (6.7) n (%)
  Treatment-related AE all grades, patients: Rash: 3(4) n (%)
  Treatment-related AE all grades, patients: Rash maculopapular: 5 (6.7) n (%)
  Treatment-related AE all grades, patients: Taste disorder: 5 (6.7) n (%)
  Treatment-related AE all grades, patients: Thrombocytopenia: 11 (14.7) n (%)
  Treatment-related AE all grades, patients: Vision blurred: 3(4) n (%)
  Treatment-related AE all grades, patients: Visual symptoms: 48 (64) n (%)
  Treatment-related AE all grades, patients: Vomiting: 5 (6.7) n (%)
  Treatment-related AE all grades, patients: Weight loss & Abnormal WL: 8(10.7) n (%)
[6]; ZEN-3694 36 to 144 mg daily with enzalutamide 160 mg daily
  Maximum tolerated dose: without reaching an MTD; also recorded: not reached
[6]; all dose levels, 24/75
  Patients requiring dose reduction and/or treatment discontinuation due to adverse events: 32%
[6]; all dose levels, n=75, with enzalutamide
  Patients with Grade ≥ 3 treatment-related adverse event: 18.7%
[6]; doses from 36 mg – 96 mg/day
  Patients requiring dose reduction and/or discontinuation: 10%−35%
[6]; in combination with enzalutamide
  Recommended phase 2 dose: 96 mg/day
[6]; n=75, with enzalutamide
  Grade ≥ 3 nausea: 4%
[6]; nine patients
  Patients discontinued for adverse event: 12%
